In series [1] the target is T1, thrombin (Homo sapiens, UniProt P00734). Description: Enzyme cleavage by purified thrombin. Format: biochemical.
The subject of another series is human atheromas. Put plainly: Ex vivo incubation of human carotid endarterectomy specimens. In outline: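 Fresh carotid endarterectomy specimens from five patients, held on ice, embedded in 0.5% agarose, cut into 2 mm slices. Slices from the same specimen incubated 1 h in 10 μmol L−1 Cy5-labelled cleavable or control probe; two sections also with 110 or 220 μmol L−1 argatroban. Fluorescence measured on cryosections, background-subtracted. Slices homogenised in SDS sample buffer, centrifuged, supernatant run on gel. Paired t-test.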

The target of series [2] is T2, Active thrombin in serum (Mus musculus, UniProt P19221). Description: biochemical. The conditions noted are these: read-out: inhibition of DPRSFL–ACPP proteolysis by serum.
Series [3] addresses T1, thrombin. Description: Determination of kcat/Km with thrombin. Format: biochemical. The method, boiled down:
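Thrombin at 50 nmol L−1 with seven substrate concentrations from 1 to 30 μmol L−1, sampled at 5, 15, 30 and 60 min. Reactions stopped with SDS sample buffer and run on tricine gels. Percent cleavage = (lower band − background)/(lower + upper band − 2×background), uncleaved-substrate value subtracted. Percent × starting concentration gives product. Velocity is the slope of the linear product-versus-time segment. Km and kcat come from the Lineweaver–Burke intercept and slope.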

The target in a further series is plasmin (Homo sapiens, UniProt P00747). Put plainly: Enzyme cleavage by plasmin. As to conditions: 5 μmol L^−1 peptide, 50 nmol L^−1 enzyme. The class given is biochemical.
The next series concerns trypsin. Description: Enzyme cleavage by trypsin. The class given is biochemical. As to conditions: 5 μmol L^−1 peptide, 50 nmol L^−1 enzyme.
The next series concerns chymotrypsin. Description: Enzyme cleavage by chymotrypsin. The class given is biochemical. As to conditions: 5 μmol L^−1 peptide, 50 nmol L^−1 enzyme.
A further series has as its target factor Xa (Bos taurus, UniProt P00743). Put plainly: Enzyme cleavage by factor Xa. The class given is biochemical. As to conditions: 5 μmol L^−1 peptide, 50 nmol L^−1 enzyme.
The target of the next series is T3, factor VIIa (Homo sapiens, UniProt P08709).
T3 sequence (P08709 213-466 limits assumed): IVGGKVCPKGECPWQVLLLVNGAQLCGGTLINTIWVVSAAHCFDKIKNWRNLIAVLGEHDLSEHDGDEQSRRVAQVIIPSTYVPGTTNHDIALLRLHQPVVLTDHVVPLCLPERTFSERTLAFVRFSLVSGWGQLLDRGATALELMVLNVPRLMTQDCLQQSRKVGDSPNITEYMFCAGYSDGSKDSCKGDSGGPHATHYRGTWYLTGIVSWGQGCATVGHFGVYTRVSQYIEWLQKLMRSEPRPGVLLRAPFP
T3 sequence (P08709 61-212 limits assumed): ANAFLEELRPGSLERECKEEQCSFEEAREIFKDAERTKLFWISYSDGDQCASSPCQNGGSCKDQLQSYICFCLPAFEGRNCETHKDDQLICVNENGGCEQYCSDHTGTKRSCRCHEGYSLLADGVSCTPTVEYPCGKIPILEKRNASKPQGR
Description: Enzyme cleavage by factor VIIa. The class given is biochemical. The conditions noted are these: 5 μmol L^−1 peptide, 50 nmol L^−1 enzyme.

Another series addresses factor XIa (Homo sapiens, UniProt P03951). Description: Enzyme cleavage by factor XIa. Format: biochemical. The conditions noted are these: 5 μmol L^−1 peptide, 50 nmol L^−1 enzyme.
The next series addresses T4, factor XIIa (Homo sapiens, UniProt P00748).
T4 sequence (P00748 373-615 limits assumed): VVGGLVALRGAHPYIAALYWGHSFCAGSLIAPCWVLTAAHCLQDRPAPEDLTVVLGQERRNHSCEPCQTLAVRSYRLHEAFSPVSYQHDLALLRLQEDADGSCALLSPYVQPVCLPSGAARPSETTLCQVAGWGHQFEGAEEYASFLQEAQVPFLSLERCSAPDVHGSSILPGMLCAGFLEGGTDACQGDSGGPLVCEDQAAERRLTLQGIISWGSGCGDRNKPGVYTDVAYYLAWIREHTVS
Description: Enzyme cleavage by factor XIIa. The class given is biochemical. As to conditions: 5 μmol L^−1 peptide, 50 nmol L^−1 enzyme.

A further series has as its target T5, cathepsin G (Homo sapiens, UniProt P08311).
T5 sequence (P08311 21-255): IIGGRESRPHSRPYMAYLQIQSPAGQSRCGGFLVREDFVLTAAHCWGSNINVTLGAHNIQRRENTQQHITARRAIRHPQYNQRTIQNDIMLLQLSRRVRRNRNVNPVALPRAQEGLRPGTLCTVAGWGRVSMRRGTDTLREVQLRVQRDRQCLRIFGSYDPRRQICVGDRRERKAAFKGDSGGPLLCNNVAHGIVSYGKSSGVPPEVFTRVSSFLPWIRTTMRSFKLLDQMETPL
Description: Enzyme cleavage by cathepsin G. The conditions noted are these: 5 μmol L^−1 peptide, 50 nmol L^−1 enzyme. The class given is biochemical.

Another series has as its target T6, neutrophil elastase (Homo sapiens, UniProt P08246).
T6 sequence (P08246 30-267): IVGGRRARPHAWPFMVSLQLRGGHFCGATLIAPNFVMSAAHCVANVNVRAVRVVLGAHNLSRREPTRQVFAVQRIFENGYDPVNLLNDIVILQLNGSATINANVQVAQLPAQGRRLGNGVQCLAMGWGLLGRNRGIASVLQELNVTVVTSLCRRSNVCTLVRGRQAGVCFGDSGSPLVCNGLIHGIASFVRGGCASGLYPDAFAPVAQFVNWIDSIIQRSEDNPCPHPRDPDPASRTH
Description: Enzyme cleavage by neutrophil elastase. Format: biochemical. As to conditions: 5 μmol L^−1 peptide, 50 nmol L^−1 enzyme.

Series [4] addresses activated protein C (APC) (Homo sapiens, UniProt P04070). Description: Enzyme cleavage by activated protein C. The class given is biochemical. As to conditions: 5 μmol L^−1 peptide, 50 nmol L^−1 enzyme.
Series [5] has as its system clots at the end of the amputated tail tips. Put plainly: In vivo clot imaging after tail amputation. Also on record: species or system wildtype FVB mice. The conditions noted are these: 10 nanomoles iv, 24 hours, p = 0.045. In outline: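 Wildtype FVB mouse tails clipped 2.5 mm from the tip. 20 min later, 10 nanomoles cleavable or control probe given i.v. At 24 h, under ketamine/midazolam (80, 5 mg kg−1), tail-tip clots imaged by fluorescence dissecting microscope (ex 620/60, em 700/75). Intensity quantified from images.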

On the set-up of series [6]: species or system mice. The conditions noted are these: mouse, in vivo, iv.
For series [7], the system named is atherosclerotic plaques. Description: Aorta and plaque fluorescence sorted by histologic group. The class given is in vivo, mice.
Series [8] relates to atherosclerotic plaques. Put plainly: Distribution of fluorescence within sectioned plaques. The class given is in vivo, LDLR−/− mice. As to conditions: 15 plaques, n = 5 mice, p = 0.023 paired t-test.
Series [9] has as its system atherosclerotic plaques. Description: Imaging of carotid plaques after co-injection of two probes. The class given is in vivo, LDLR−/− mice. As to conditions: rhodamine-labelled DPRSFL–ACPP, two animals. The method, boiled down:
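LDLR−/− mice (C57BL/6 background) fed 0.5% cholesterol diet for 1–2 years, given rhodamine-labelled test probe plus Cy5-labelled MMP-cleavable probe intravenously. At 6 h, under anaesthesia, the carotid was exposed and imaged by fluorescence dissecting microscope. Carotid bifurcation and aortic arch imaged postmortem (rhodamine ex 560/25, em 607/36; Cy5 ex 620/60, em 700/75). Tissue then frozen for histology.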

The target of series [10] is T2, Active thrombin in serum.
Series [11] deals with T1, thrombin. As to conditions: thrombin activity on native receptor; cited from earlier work.
[12] abbreviates: 50 nmol L^−1 thrombin, 1 to 30 μmol L^−1 peptide, 5-60 min, gel read-out.

Read-outs that look alike come from different tables or passages of the source.

activated protein C (APC), sequence (P04070 212-461 limits assumed): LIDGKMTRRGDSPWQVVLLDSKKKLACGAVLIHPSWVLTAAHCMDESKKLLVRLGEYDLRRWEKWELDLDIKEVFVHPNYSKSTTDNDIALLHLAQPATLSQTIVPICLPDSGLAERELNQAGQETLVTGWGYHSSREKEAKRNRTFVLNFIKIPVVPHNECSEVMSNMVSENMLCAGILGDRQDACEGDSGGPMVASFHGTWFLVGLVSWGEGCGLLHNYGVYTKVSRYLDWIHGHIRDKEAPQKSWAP
activated protein C (APC), sequence (P04070 43-197 limits assumed): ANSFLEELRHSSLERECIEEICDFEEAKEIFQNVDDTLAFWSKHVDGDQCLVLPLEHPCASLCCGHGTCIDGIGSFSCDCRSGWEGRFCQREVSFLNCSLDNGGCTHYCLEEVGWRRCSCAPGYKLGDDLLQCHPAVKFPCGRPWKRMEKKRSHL
plasmin, sequence (P00747 581-810 limits assumed, species assumed): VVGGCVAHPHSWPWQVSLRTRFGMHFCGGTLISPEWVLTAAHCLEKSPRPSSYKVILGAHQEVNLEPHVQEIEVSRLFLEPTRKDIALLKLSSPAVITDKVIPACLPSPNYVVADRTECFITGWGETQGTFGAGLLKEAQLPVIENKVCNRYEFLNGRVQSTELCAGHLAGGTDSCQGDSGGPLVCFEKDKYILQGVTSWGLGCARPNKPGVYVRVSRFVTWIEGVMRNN
plasmin, sequence (P00747 97-580 limits assumed, species assumed): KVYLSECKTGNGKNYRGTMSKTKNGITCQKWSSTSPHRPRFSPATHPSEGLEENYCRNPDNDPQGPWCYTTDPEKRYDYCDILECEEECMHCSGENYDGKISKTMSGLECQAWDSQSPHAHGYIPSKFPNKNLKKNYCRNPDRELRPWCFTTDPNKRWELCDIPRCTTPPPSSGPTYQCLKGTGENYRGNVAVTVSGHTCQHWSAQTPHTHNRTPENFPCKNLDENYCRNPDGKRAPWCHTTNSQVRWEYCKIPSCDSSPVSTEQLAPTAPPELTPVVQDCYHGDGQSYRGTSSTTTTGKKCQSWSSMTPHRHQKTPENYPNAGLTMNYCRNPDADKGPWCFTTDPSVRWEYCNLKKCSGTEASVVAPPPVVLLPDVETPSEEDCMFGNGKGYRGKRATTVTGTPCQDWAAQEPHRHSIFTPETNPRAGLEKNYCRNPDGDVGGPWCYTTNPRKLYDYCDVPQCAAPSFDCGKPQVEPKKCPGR
factor XIa, sequence (P03951 388-625 limits assumed): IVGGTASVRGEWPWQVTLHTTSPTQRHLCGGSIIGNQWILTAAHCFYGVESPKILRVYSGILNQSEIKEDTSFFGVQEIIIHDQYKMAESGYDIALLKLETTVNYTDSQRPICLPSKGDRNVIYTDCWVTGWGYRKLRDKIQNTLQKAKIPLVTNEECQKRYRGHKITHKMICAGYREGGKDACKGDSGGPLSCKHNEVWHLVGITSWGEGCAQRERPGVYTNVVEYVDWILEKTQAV
factor XIa, sequence (P03951 19-387 limits assumed): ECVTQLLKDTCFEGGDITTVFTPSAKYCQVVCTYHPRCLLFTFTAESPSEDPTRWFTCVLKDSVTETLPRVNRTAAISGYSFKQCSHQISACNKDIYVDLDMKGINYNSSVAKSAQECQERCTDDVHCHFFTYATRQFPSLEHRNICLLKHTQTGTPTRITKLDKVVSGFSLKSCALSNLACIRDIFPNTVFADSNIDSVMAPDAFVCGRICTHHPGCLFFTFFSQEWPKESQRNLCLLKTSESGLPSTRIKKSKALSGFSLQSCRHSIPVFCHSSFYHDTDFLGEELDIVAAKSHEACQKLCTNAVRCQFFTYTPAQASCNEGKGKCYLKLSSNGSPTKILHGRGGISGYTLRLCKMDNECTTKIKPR
factor Xa, sequence (P00743 234-492 limits assumed): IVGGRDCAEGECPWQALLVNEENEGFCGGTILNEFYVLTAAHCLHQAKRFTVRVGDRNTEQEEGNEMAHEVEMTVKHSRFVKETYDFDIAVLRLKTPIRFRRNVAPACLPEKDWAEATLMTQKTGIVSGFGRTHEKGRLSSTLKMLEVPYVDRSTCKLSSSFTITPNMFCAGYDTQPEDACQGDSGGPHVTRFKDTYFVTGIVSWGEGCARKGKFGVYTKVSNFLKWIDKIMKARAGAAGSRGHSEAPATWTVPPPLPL
factor Xa, sequence (P00743 41-180 limits assumed): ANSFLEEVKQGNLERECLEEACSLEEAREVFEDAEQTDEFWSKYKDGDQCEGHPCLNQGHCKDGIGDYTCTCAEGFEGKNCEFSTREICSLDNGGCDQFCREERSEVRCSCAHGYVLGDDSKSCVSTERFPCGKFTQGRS

On to `CC1CNc2c(cccc2S(=O)(=O)N[C@@H](CCCNC(=N)N)C(=O)N2CC[C@@H](C)C[C@@H]2C(=O)O)C1` (some centres unmarked) [argatroban, reference compound], for which the inhibition at 4 µg/mL on thrombin [1] (read-out: inhibition of DPRSFL–ACPP cleavage by thrombin) and at Active thrombin in serum [2] was greater than 90% each time. Also, the “reduction in fluorescence intensity relative to DPRSFL–ACPP alone” value in the series on human atheromas (110 or 220 μmol L^−1 argatroban, two atheroma specimens) was 76.6 ± 13.4%.
Turning to “Suc-e8-O-DPRSFL-r9-c(Cy5 or rhodamine)-CONH2 [DPRSFL–ACPP]”, on thrombin [3] (setting [12]), the Km stood at 15 µM and the kcat is 0.3 s⁻¹. Besides, the specificity constant (kcat/Km) at thrombin [3] (from kcat and Km) turned out to be 21000 M⁻¹ s⁻¹. Besides, the “cleavage by purified thrombin” value at thrombin [1] (5 μmol L^−1 peptide, 50 nM thrombin, 20 min, 37 °C, triplicate) is given as “efficiently cleaved”. Also, the cleavage by plasmin entry at plasmin is “able to cleave”. Besides, the cleavage by trypsin result in the series with trypsin is on record as “able to cleave”. The cleavage by chymotrypsin entry in the series with chymotrypsin is on record as “able to cleave”. The “cleavage by factor Xa” value on factor Xa is “able to cleave”. For the same molecule, at factor VIIa, the “cleavage by factor VIIa” value is “no cleavage”. The “cleavage by factor XIa” value at factor XIa is “no cleavage”. Besides, at factor XIIa, the “cleavage by factor XIIa” value is given as “no cleavage”. In addition, the “cleavage by cathepsin G” value at cathepsin G is listed as “no cleavage”. Moreover, the “cleavage by neutrophil elastase” value at neutrophil elastase is “no cleavage”. Further, the “cleavage by APC” value in [4] was “no cleavage”. For the same molecule, the “fold increase in clot fluorescence intensity compared to mPEG–ACPP” value in series [5] amounted to 2.4 fold. This molecule also returned a whole blood half-life in series [6] of 17 ± 5 min. Also, the “fluorescence intensity of individual plaques, Group 2” value in the series with atherosclerotic plaques [7] (n = 3, p = 0.007 vs Group 1) is reported as 43.7 ± 7.5. The “whole aorta fluorescence per pixel, Group 2 (more advanced plaques)” value in the series on atherosclerotic plaques [7] (n = 4, p = 0.02 vs Group 1) was 24.4 ± 3.6. The “fluorescence intensity of individual plaques, Group 1” value in the series with atherosclerotic plaques [7] (n = 11) stood at 17.0 ± 9.3. In addition, in the series with atherosclerotic plaques [7] (n=12), the “whole aorta fluorescence per pixel, Group 1 (less advanced plaques)” value was found to be 7.8 ± 3.0. For the same molecule, the “uptake in hypocellular (DAPI poor) region versus cellular rich exterior” value in the series on atherosclerotic plaques [8] is on record as “statistically greater”. Besides, in the series on human atheromas (freshly resected human atheromas bathed in probe), the “greater cleavage product retained compared to control ACPP” value came out at 63%. The “cleavage by human atheromas (gel electrophoresis of homogenates)” value in the series on human atheromas (slices homogenized in SDS sample buffer after incubation) is “cleaved”. Besides, the “uptake relative to co-injected Cy5–PLGLAG–ACPP within the same plaques” value with atherosclerotic plaques [9] is recorded as “much higher”. The cleavage by serum result at Active thrombin in serum [10] was “rapidly cleaved”.

B1: native PAR-1 receptor: native proteinase activated receptor 1, thrombin substrate (protein, UniProt P25116 42-425, looked up)
Proteinase-activated receptor …: SFLLRNPNDKYEPFWEDEEKNESGLTEYRLVSINKSSPLQKQLPAFISEDASGYLTSSWLTLFVPSVYTGVFVVSLPLNIMAIVVFILKMKVKKPAVVYMLHLATADVLFVSVLPFKISYYFSGSDWQFGSELCRFVTAAFYCNMYASILLMTVISIDRFLAVVYPMQSLSWRTLGRASFTCLAIWALAIAGVVPLLLKEQTIQVPGLNITTCHDVLNETLLEGYYAYYFSAFSAVFFFVPLIISTVCYVSIIRCLSSSAVANRSKKSRALFLSAAVFCIFIICFGPTNVLLIAHYSFLSHTSTTEAAYFAYLLCVCVSSISCCIDPLIYYYASSECQRYVYSILCCKESSDPSSYNSSGQLMASKMDTCSSNLNNSIYKKLLT
In the case of B1, in the series with thrombin [11], the specificity constant (kcat/Km) is 7.6e+06 M⁻¹ s⁻¹.

As a reminder, the inhibition is the share of the control response that was lost under treatment. The Km is the substrate concentration at which the rate is half of its maximum. A word on the kcat: it is the number of substrate molecules converted per active site and unit of time at saturation. The kcat/Km is the second-order rate constant that governs catalysis at low substrate concentration.

The values are drawn from article PMC3689578 (Integrative biology : quantitative biosciences from nano to …, 2012).
